Experimental data published in ChEMBL document CHEMBL1687766, “In vitro activity of the new multivalent glycopeptide-cephalosporin antibiotic TD-1792 against vancomycin-nonsusceptible Staphylococcus isolates” (Antimicrob Agents Chemother, 2010).
Values after ≈ are worked out from the molar mass of the structure shown.

How the values were obtained:
Serum = test: Drug level in serum of healthy human; format: ADME, cell-free
[1] = Plasma protein binding in human; format: ADME, cell-free; conditions: read-out: PPB (converted)
[2] = Half life of healthy human; format: ADME, organism-based; conditions: in vivo
Staphylococcus aureus [3] = test: Antimicrobial activity against vancomycin-resistant Staphylococcus aureus isolate PA assessed as bacterial count at 8 times MIC after 24 hrs by colony counting method; format: functional
How it was run: (§1)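 Time-kill in triplicate. Mid-exponential culture (OD600 ~0.3) diluted in supplemented Mueller-Hinton broth to 5 × 10^6 CFU/ml. Daptomycin was run at physiologic calcium, 1.1 to 1.3 mM. […] Samples at 0, 1, 4, 8 and 24 h were diluted in cold saline or vacuum filtered, then spiral-plated on BHI agar for 24 h at 35°C. Value is the log10 CFU/ml change from baseline at 24 h.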

[4] = test system: Staphylococcus haemolyticus; test: Antimicrobial activity against vancomycin-intermediate Staphylococcus haemolyticus after 24 hrs by microdilution method; format: functional
How it was run: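 CLSI broth microdilution in supplemented Mueller-Hinton broth (12.5 μg/ml Mg, 25 μg/ml Ca), with Ca adjusted to 1.1–1.3 mM for daptomycin. Inoculum was 5 × 10^5 CFU/ml, incubated 24 h at 35°C, done in duplicate. For MBC, clear wells were plated on BHI agar and read after 24 h at 35°C.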

Staphylococcus aureus [5] = test: Antimicrobial activity against vancomycin-resistant Staphylococcus aureus isolate PA assessed as bacterial count at 16 times MIC after 24 hrs by colony counting method; format: functional; how it was run: as §1
Staphylococcus aureus [6] = test: Antimicrobial activity against vancomycin-resistant Staphylococcus aureus isolate MI assessed as bacterial count at 16 times MIC after 24 hrs by colony counting method; format: functional; how it was run: as §1
Staphylococcus aureus [7] = test: Antimicrobial activity against vancomycin-intermediate Staphylococcus aureus isolate MU50 assessed as bacterial count at 4 times MIC after 24 hrs by colony counting method; format: functional
How it was run: (§2)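 24-h time-kill run in triplicate in supplemented Mueller-Hinton broth (12.5 μg/ml Mg, 25 μg/ml Ca), adjusted to 1.1–1.3 mM Ca for daptomycin. […] Samples were taken at 0, 1, 4, 8 and 24 h and counted on BHI agar after 24 h at 35°C. Value is log10 CFU/ml change from baseline at 24 h.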

Staphylococcus aureus [8] = test: Antimicrobial activity against vancomycin-intermediate Staphylococcus aureus isolate MU50 assessed as bacterial count at 8 times MIC after 24 hrs by colony counting method; format: functional; how it was run: as §2
Staphylococcus aureus [9] = test: Antimicrobial activity against vancomycin-resistant Staphylococcus aureus isolate PA assessed as bacterial count at 4 times MIC after 24 hrs by colony counting method; format: functional; how it was run: as §1
Staphylococcus aureus [10] = test: Antimicrobial activity against vancomycin-heteroresistant Staphylococcus aureus after 24 hrs by microdilution method; format: functional
How it was run: (§3)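 Broth microdilution per CLSI, inoculum 5 × 10^5 CFU/ml, Mueller-Hinton broth with 12.5 μg/ml magnesium and 25 μg/ml calcium (SMHB). Daptomycin was instead tested in SMHB at physiologic calcium (final 1.1 to 1.3 mM). Incubation 24 h at 35°C; MIC read; run in duplicate. MBC from 5-μl samples of clear wells plated on BHI agar, 24 h at 35°C.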

Staphylococcus aureus [11] = test: Antimicrobial activity against vancomycin-resistant Staphylococcus aureus isolate NY after 24 hrs by microdilution method; format: functional; how it was run: as §3
Staphylococcus aureus [12] = test: Antimicrobial activity against vancomycin-intermediate Staphylococcus aureus isolate MU50 assessed as bacterial count at 32 times MIC after 24 hrs by colony counting method; format: functional; how it was run: as §2
Staphylococcus aureus [13] = test: Antimicrobial activity against vancomycin-intermediate Staphylococcus aureus isolate NJ992 assessed as bacterial count at 4 times MIC after 24 hrs by colony counting method; format: functional; how it was run: as §2
Staphylococcus aureus [14] = test: Antimicrobial activity against vancomycin-intermediate Staphylococcus aureus isolate MU50 assessed as bacterial count at 16 times MIC after 24 hrs by colony counting method; format: functional; how it was run: as §1
Staphylococcus aureus [15] = test: Antimicrobial activity against vancomycin-resistant Staphylococcus aureus isolate PA assessed as bacterial count at 32 times MIC after 24 hrs by colony counting method; format: functional; how it was run: as §1
Staphylococcus aureus [16] = test: Antimicrobial activity against vancomycin-resistant Staphylococcus aureus isolate PA after 24 hrs by microdilution method; format: functional; how it was run: as §3
Staphylococcus aureus [17] = test: Antimicrobial activity against vancomycin-intermediate Staphylococcus aureus isolate NJ992 assessed as bacterial count at 32 times MIC after 24 hrs by colony counting method; format: functional; how it was run: as §2
Staphylococcus aureus [18] = test: Antimicrobial activity against vancomycin-resistant Staphylococcus aureus isolate MI assessed as bacterial count at 32 times MIC after 24 hrs by colony counting method; format: functional; how it was run: as §1
Staphylococcus aureus [19] = test: Antimicrobial activity against vancomycin-resistant Staphylococcus aureus isolate MI assessed as bacterial count at 4 times MIC after 24 hrs by colony counting method; format: functional; how it was run: as §1
Staphylococcus aureus [20] = test: Antimicrobial activity against vancomycin-intermediate Staphylococcus aureus isolate NJ992 assessed as bacterial count at 16 times MIC after 24 hrs by colony counting method; format: functional; how it was run: as §2
Staphylococcus aureus [21] = test: Antimicrobial activity against vancomycin-resistant Staphylococcus aureus isolate MI after 24 hrs by microdilution method; format: functional; how it was run: as §3
Staphylococcus aureus [22] = test: Antimicrobial activity against vancomycin-intermediate Staphylococcus aureus isolate NJ992 after 24 hrs by microdilution method; format: functional; conditions: isolate NJ992, 24 h; how it was run: as §3
Staphylococcus aureus [23] = test: Antimicrobial activity against vancomycin-intermediate Staphylococcus aureus isolate NJ992 assessed as bacterial count at 8 times MIC after 24 hrs by colony counting method; format: functional; how it was run: as §2
Staphylococcus aureus [24] = test: Antimicrobial activity against vancomycin-resistant Staphylococcus aureus isolate MI assessed as bacterial count at 8 times MIC after 24 hrs by colony counting method; format: functional; how it was run: as §1
Staphylococcus aureus [25] = test: Antimicrobial activity against vancomycin-intermediate Staphylococcus aureus isolate MU50 after 24 hrs by microdilution method; format: functional; conditions: isolate MU50, 24 h; how it was run: as §3
Staphylococcus aureus [26] = test: Antimicrobial activity against vancomycin-intermediate Staphylococcus aureus after 24 hrs by microdilution method; format: functional; how it was run: as §3
Staphylococcus aureus [27] = test: Antimicrobial activity against methicillin-resistant Staphylococcus aureus infected in patient with complicated skin and skin structure infections assessed as cure rate; format: functional
[28] = Staphylococcus haemolyticus, 24 h

SMILES	MBC50 [4] [µg/mL]	MBC90 [4] [µg/mL]	MBC [4, 28] [µg/mL]	MIC50 [4, 28] [µg/mL]	MIC90 [4, 28] [µg/mL]	log10CFU/ml (Staphylococcus aureus [7])	log10CFU/ml (Staphylococcus aureus [8])	MBC (Staphylococcus aureus [10]; Staphylococcus aureus, 24 h) [µg/mL]	MIC50 (Staphylococcus aureus [10]; Staphylococcus aureus, 24 h) [µg/mL]	MIC90 (Staphylococcus aureus [10]; Staphylococcus aureus, 24 h) [µg/mL]	MBC (Staphylococcus aureus [11]) [µg/mL]	MIC (Staphylococcus aureus [11]) [µg/mL]	log10CFU/ml (Staphylococcus aureus [12])	log10CFU/ml (Staphylococcus aureus [13])	log10CFU/ml (Staphylococcus aureus [14])	MBC (Staphylococcus aureus [16]) [µg/mL]	log10CFU/ml (Staphylococcus aureus [17])	log10CFU/ml (Staphylococcus aureus [20])	MBC (Staphylococcus aureus [21]) [µg/mL]	MIC (Staphylococcus aureus [21]) [µg/mL]	further results
CN[C@H](CC(C)C)C(=O)N[C@H]1C(=O)N[C@@H](CC(N)=O)C(=O)N[C@H]2C(=O)N[C@H]3C(=O)N[C@H](C(=O)N[C@H](C(=O)NCCCO/N=C(\C(=O)N[C@@H]4C(=O)N5C(C(=O)[O-])=C(C[n+]6ccccc6)CS[C@H]45)c4nc(N)sc4Cl)c4cc(O)cc(O)c4-c4cc3ccc4O)[C@H](O)c3ccc(c(Cl)c3)Oc3cc2cc(c3O[C@@H]2O[C@H](CO)[C@@H](O)[C@H](O)[C@H]2O[C@H]2C[C@](C)(N)[C@H](O)[C@H](C)O2)Oc2ccc(cc2Cl)[C@H]1O	–	–	–	–	–	–	–	–	–	–	–	–	–	–	–	–	–	–	–	–	Drug uptake (Serum): 4.65 µg/mL; fraction unbound [1]: 0.51; half-life [2]: 6.8 h
CC(=O)NC[C@H]1CN(c2ccc(N3CCOCC3)c(F)c2)C(=O)O1 [LINEZOLID]	8 (≈ 23.7 µM)	32 (≈ 94.9 µM)	1 (≈ 2.96 µM)	2 (≈ 5.93 µM)	2 (≈ 5.93 µM)	3.19	3.26	1 (≈ 2.96 µM)	2 (≈ 5.93 µM)	2 (≈ 5.93 µM)	0.5 (≈ 1.48 µM)	0.25 (≈ 0.741 µM)	4.8	2.13	4.25	4 (≈ 11.9 µM)	4.89	3.98	16 (≈ 47.4 µM)	1 (≈ 2.96 µM)	log10CFU/ml (Staphylococcus aureus [3]): 4.2; log10CFU/ml (Staphylococcus aureus [5]): 4.24; log10CFU/ml (Staphylococcus aureus [6]): 3.64; log10CFU/ml (Staphylococcus aureus [9]): 3.24; log10CFU/ml (Staphylococcus aureus [15]): 4.95; log10CFU/ml (Staphylococcus aureus [18]): 4.52; log10CFU/ml (Staphylococcus aureus [19]): 1.31; MBC (Staphylococcus aureus [22]): 2 µg/mL (≈ 5.93 µM); MIC (Staphylococcus aureus [22]): 1 µg/mL (≈ 2.96 µM); log10CFU/ml (Staphylococcus aureus [23]): 3.66; log10CFU/ml (Staphylococcus aureus [24]): 1.55; MBC (Staphylococcus aureus [25]): 32 µg/mL (≈ 94.9 µM); MIC (Staphylococcus aureus [25]): 1 µg/mL (≈ 2.96 µM); MBC50 (Staphylococcus aureus [26]): 8 µg/mL (≈ 23.7 µM); MBC90 (Staphylococcus aureus [26]): 32 µg/mL (≈ 94.9 µM); MBC (Staphylococcus aureus [26]; Staphylococcus aureus, 24 h): 1 µg/mL (≈ 2.96 µM); MIC50 (Staphylococcus aureus [26]; Staphylococcus aureus, 24 h): 2 µg/mL (≈ 5.93 µM); MIC90 (Staphylococcus aureus [26]; Staphylococcus aureus, 24 h): 2 µg/mL (≈ 5.93 µM)
CN[C@H](CC(C)C)C(=O)N[C@H]1C(=O)N[C@@H](CC(N)=O)C(=O)N[C@H]2C(=O)N[C@H]3C(=O)N[C@H](C(=O)N[C@H](C(=O)O)c4cc(O)cc(O)c4-c4cc3ccc4O)[C@H](O)c3ccc(c(Cl)c3)Oc3cc2cc(c3O[C@@H]2O[C@H](CO)[C@@H](O)[C@H](O)[C@H]2O[C@H]2C[C@](C)(N)[C@H](O)[C@H](C)O2)Oc2ccc(cc2Cl)[C@H]1O [VANCOMYCIN]	4 (≈ 2.76 µM)	8 (≈ 5.52 µM)	4 (≈ 2.76 µM)	4 (≈ 2.76 µM)	8 (≈ 5.52 µM)	2.71	3.32	4 (≈ 2.76 µM)	4 (≈ 2.76 µM)	8 (≈ 5.52 µM)	128 (≈ 88.3 µM)	64 (≈ 44.2 µM)	4.41	2.88	4.48	64 (≈ 44.2 µM)	4.79	4.58	> 2050	1020 (≈ 707 µM)	MIC [4, 28]: 4 µg/mL (≈ 2.76 µM); Activity (Staphylococcus aureus [27]): 91.9%; MBC50 (Staphylococcus aureus [10]): 4 µg/mL (≈ 2.76 µM); MBC90 (Staphylococcus aureus [10]): 8 µg/mL (≈ 5.52 µM); MIC (Staphylococcus aureus [10]; Staphylococcus aureus, 24 h): 4 µg/mL (≈ 2.76 µM); MIC (Staphylococcus aureus [16]): 32 µg/mL (≈ 22.1 µM); MBC (Staphylococcus aureus [22]): 8 µg/mL (≈ 5.52 µM); MIC (Staphylococcus aureus [22]): 8 µg/mL (≈ 5.52 µM); log10CFU/ml (Staphylococcus aureus [23]): 4.3; MBC (Staphylococcus aureus [25]): 4 µg/mL (≈ 2.76 µM); MBC50 (Staphylococcus aureus [26]): 4 µg/mL (≈ 2.76 µM); MBC90 (Staphylococcus aureus [26]): 8 µg/mL (≈ 5.52 µM); MBC (Staphylococcus aureus [26]; Staphylococcus aureus, 24 h): 4 µg/mL (≈ 2.76 µM); MIC (Staphylococcus aureus [26]; Staphylococcus aureus, 24 h): 4 µg/mL (≈ 2.76 µM); MIC50 (Staphylococcus aureus [26]; Staphylococcus aureus, 24 h): 4 µg/mL (≈ 2.76 µM); MIC90 (Staphylococcus aureus [26]; Staphylococcus aureus, 24 h): 8 µg/mL (≈ 5.52 µM)
